Measured values from ChEMBL document CHEMBL1154977, “Antiproliferative activity of novel benzo[b][1,6]naphthyridines in human solid tumor cell lines” (Bioorg Med Chem Lett, 2010).

What was measured:
[1] = tested on: HeLa; test: Growth inhibition of human HeLa cells after 48 hrs by sulforhodamine B assay; assay type: functional
Summary of the method: (§1)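 Human solid tumor cells were exposed to drug for 48 h. Growth was measured by sulforhodamine B staining, and results were expressed as GI₅₀ (50% growth inhibition).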

[2] = tested on: Ishikawa; test: Growth inhibition of human Ishikawa cells after 48 hrs by sulforhodamine B assay; assay type: functional; summary of the method: as §1
[3] = tested on: SW1573; test: Growth inhibition of human SW1573 cells after 48 hrs by sulforhodamine B assay; assay type: functional; details: SW1573, 48 h; summary of the method: as §1
[4] = tested on: T47D; test: Growth inhibition of human T47D cells after 48 hrs by sulforhodamine B assay; assay type: functional; summary of the method: as §1
[5] = tested on: WiDr; test: Growth inhibition of human WiDr cells after 48 hrs by sulforhodamine B assay; assay type: functional; summary of the method: as §1
[6] = tested on: Escherichia coli; test: Antibacterial activity against Escherichia coli ATCC 25922 after 24 hrs by broth microdilution method; assay type: functional, organism-based; details: ATCC 25922, 24 h
Summary of the method: (§2)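 Bacteria were grown on nutrient agar at 35–37 °C for 24 h and suspended in normal saline at about 5.0 × 10⁵ cfu mL⁻¹, matched to a 0.5 McFarland standard. Broth microdilution was run in Mueller Hinton broth with growth and sterility controls. Plates were incubated at 35–37 °C in a moist dark chamber, shaken, and read for optical density at 630 nm after 24 h.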

[7] = tested on: Escherichia coli; test: Antibacterial activity against Escherichia coli ATCC 35218 after 24 hrs by broth microdilution method; assay type: functional, organism-based; details: ATCC 35218, 24 h; summary of the method: as §2
[8] = tested on: Enterococcus faecalis; test: Antibacterial activity against Enterococcus faecalis ATCC 29212 after 24 hrs by broth microdilution method; assay type: functional, organism-based; details: ATCC 29212, 24 h; summary of the method: as §2
[9] = tested on: Klebsiella oxytoca; test: Antibacterial activity against Klebsiella oxytoca ATCC 700324 after 24 hrs by broth microdilution method; assay type: functional, organism-based; details: ATCC 700324, 24 h
[10] = tested on: Klebsiella pneumoniae; test: Antibacterial activity against Klebsiella pneumoniae ATCC 700603 after 24 hrs by broth microdilution method; assay type: functional, organism-based; details: ATCC 700603, 24 h; summary of the method: as §2
[11] = tested on: Pseudomonas aeruginosa; test: Antibacterial activity against Pseudomonas aeruginosa ATCC 27853 after 24 hrs by broth microdilution method; assay type: functional, organism-based; details: ATCC 27853, 24 h; summary of the method: as §2
[12] = tested on: Staphylococcus aureus; test: Antibacterial activity against Staphylococcus aureus ATCC 25923 after 24 hrs by broth microdilution method; assay type: functional, organism-based; details: ATCC 25923, 24 h
Summary of the method: (§3)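 Bacteria grown on nutrient agar at 35–37 °C for 24 h, then suspended in normal saline to approximately 5.0 × 10⁵ cfu mL⁻¹, matched to 0.5 McFarland. Broth microdilution in Mueller Hinton broth with growth and sterility controls. Incubated at 35–37 °C in a moist dark chamber, shaken, and optical density read at 630 nm after 24 h.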

[13] = tested on: Staphylococcus aureus; test: Antibacterial activity against Staphylococcus aureus ATCC 29213 after 24 hrs by broth microdilution method; assay type: functional, organism-based; details: ATCC 29213, 24 h; summary of the method: as §3
[14] = tested on: Staphylococcus aureus; test: Antibacterial activity against epidemic methicillin-resistant Staphylococcus aureus 16 after 24 hrs by broth microdilution method; assay type: functional, organism-based; details: Staphylococcus aureus, 16, 24 h; summary of the method: as §3
[15] = tested on: Staphylococcus aureus; test: Antibacterial activity against Staphylococcus aureus NRS 107 after 24 hrs by broth microdilution method; assay type: functional, organism-based; details: NRS 107, 24 h; summary of the method: as §3
[16] = tested on: Pichia kudriavzevii; test: Antifungal activity against Candida krusei ATCC 6258 after 48 hrs by broth microdilution method; assay type: functional, organism-based; details: ATCC 6258, 48 h
Summary of the method: (§4)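 Candida strains were grown on nutrient agar at 35–37 °C for 24 h and suspended in normal saline at 1.0–5.0 × 10³ cfu mL⁻¹, matched to a 0.5 McFarland standard. Broth microdilution was run in RPMI 1640 buffered with MOPS, with growth and sterility controls. Plates were incubated at 35–37 °C in a moist dark chamber, shaken, and read for optical density at 490 nm after 48 h.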

[17] = tested on: Nakaseomyces nivariensis; test: Antifungal activity against Candida nivariensis 5937-63 after 48 hrs by broth microdilution method; assay type: functional, organism-based; details: 5937-63, 48 h; summary of the method: as §4
[18] = tested on: Candida parapsilosis; test: Antifungal activity against Candida parapsilosis ATCC 22019 after 48 hrs by broth microdilution method; assay type: functional, organism-based; details: Lodderomyces parapsilosis, ATCC 22019, 48 h; summary of the method: as §4
[19] = tested on: Candida albicans; test: Antifungal activity against Candida albicans ATCC 90028 after 48 hrs by broth microdilution method; assay type: functional, organism-based; details: ATCC 90028, 48 h; summary of the method: as §4
[20] = tested on: Nakaseomyces glabratus; test: Antifungal activity against Candida glabrata ATCC 90030 after 48 hrs by broth microdilution method; assay type: functional, organism-based; details: ATCC 90030, 48 h; summary of the method: as §4

GI50 [1] [µM]	GI50 [3] [µM]	GI50 [4] [µM]	SMILES	GI50 [2] [µM]	GI50 [5] [µM]	IC50 [6] [µM]	IC50 [7] [µM]	IC50 [8] [µM]	IC50 [9] [µM]	IC50 [10] [µM]	IC50 [11] [µM]	IC50 [12] [µM]	IC50 [13] [µM]	IC50 [14] [µM]	IC50 [15] [µM]	IC50 [16] [µM]	IC50 [17] [µM]	IC50 [18] [µM]	IC50 [19] [µM]	IC50 [20] [µM]
27	5.1	71	ClC(Cl)(Cl)C1c2cc3ccccc3nc2C=C(c2ccccc2)N1Cc1ccccc1 (stereo not given)	15	46															
6.1	6.5	15	CCCCN1C(c2ccccc2)=Cc2nc3ccccc3cc2C1C(Cl)(Cl)Cl (stereo not given)	3.1	16															
38	5.5	60	ClC(Cl)(Cl)C1c2cc3ccccc3nc2C=C(c2ccccc2)N1CCc1ccccc1 (stereo not given)	25	57															
32	46	48	C=CCN1C(c2ccccc2)=Cc2nc3ccccc3cc2C1C(Cl)(Cl)Cl (stereo not given)	31	42															
5.6	4.3	54	CCOc1ccc(CCN2C(c3ccccc3)=Cc3nc4ccccc4cc3C2C(Cl)(Cl)Cl)cc1OCC (stereo not given)	4.1	37															
6.5	31	26	ClC(Cl)(Cl)C1c2cc3ccccc3nc2C=C(c2ccccc2)N1CCN1CCOCC1 (stereo not given)	17	20															

SMILES	GI50 [1] [µM]	GI50 [3] [µM]	GI50 [4] [µM]	GI50 [2] [µM]	GI50 [5] [µM]	IC50 [6] [µM]	IC50 [7] [µM]	IC50 [8] [µM]	IC50 [9] [µM]	IC50 [10] [µM]	IC50 [11] [µM]	IC50 [12] [µM]	IC50 [13] [µM]	IC50 [14] [µM]	IC50 [15] [µM]	IC50 [16] [µM]	IC50 [17] [µM]	IC50 [18] [µM]	IC50 [19] [µM]	IC50 [20] [µM]
COC1OC(c2ccccc2)=Cc2nc3ccccc3cc21 (stereo not given)	> 100	> 100	> 100	> 100	> 100	> 100	> 100	> 100	> 100	> 100	> 100	> 100	29	> 100	> 100	> 100	> 100	> 100	> 100	> 100
CCOC1OC(c2ccccc2)=Cc2nc3ccccc3cc21 (stereo not given)	> 100	> 100	> 100	> 100	> 100	20	27	25	63	56	22	20	23	17	24	4.5	16	20	20	18
